VLA-4 inh = inhibition in a human VLA-4 binding assay | P13612 | VLA-4 expressing cells, ligand binding flow cytometry | inhibition, % (about 7 µM as worked out from the volumes in the protocol) | 330,000 tested, 0.2% active; in the data active = inhibition above about 50%
Target sequence (P13612 whole entry, looked up): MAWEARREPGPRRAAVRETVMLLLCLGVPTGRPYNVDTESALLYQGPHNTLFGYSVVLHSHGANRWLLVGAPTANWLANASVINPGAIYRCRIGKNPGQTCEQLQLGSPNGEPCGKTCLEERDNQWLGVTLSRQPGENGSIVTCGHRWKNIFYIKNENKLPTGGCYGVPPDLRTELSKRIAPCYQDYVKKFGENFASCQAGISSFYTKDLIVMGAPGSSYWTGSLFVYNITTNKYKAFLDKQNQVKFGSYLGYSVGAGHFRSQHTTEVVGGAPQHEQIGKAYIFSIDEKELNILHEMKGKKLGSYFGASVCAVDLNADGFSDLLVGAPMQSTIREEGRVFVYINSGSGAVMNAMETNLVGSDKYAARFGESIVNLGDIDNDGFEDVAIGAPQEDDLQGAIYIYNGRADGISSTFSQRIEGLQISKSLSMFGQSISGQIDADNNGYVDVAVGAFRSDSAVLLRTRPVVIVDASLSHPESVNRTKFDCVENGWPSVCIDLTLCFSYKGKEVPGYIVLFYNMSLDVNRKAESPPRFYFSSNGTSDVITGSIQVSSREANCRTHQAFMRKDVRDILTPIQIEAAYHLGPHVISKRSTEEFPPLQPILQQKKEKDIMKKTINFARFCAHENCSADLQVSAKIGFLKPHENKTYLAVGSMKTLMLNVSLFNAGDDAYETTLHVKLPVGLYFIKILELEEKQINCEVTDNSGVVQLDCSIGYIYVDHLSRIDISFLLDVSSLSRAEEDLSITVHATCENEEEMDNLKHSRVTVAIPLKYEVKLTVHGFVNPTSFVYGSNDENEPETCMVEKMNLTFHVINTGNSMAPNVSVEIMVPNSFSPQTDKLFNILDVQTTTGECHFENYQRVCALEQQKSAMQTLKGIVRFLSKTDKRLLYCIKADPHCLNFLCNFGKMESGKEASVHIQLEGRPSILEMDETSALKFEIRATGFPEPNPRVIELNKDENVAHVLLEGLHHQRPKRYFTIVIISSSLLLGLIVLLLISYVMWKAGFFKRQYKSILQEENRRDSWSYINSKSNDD
NR2E3 ag-1 = human photoreceptor-specific nuclear receptor agonism. Q9Y5X4. CHO-S Gal4-NCOR/VP16-NR2E3 two-hybrid, luciferase. inhibition of corepressor binding, % at 3.98 µM. 360,000 tested, 0.35% active;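 active = inhibition above the mean of all tested compounds plus 3 SD, cut at about 70% in these data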;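 note: 0% = DMSO with NR2E3 transfected cells and 100% = cells lacking NR2E3 construct; higher means lower luciferase signal from less NR2E3 corepressor binding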
NR1D1 modulator = Rev-erb alpha (human) modulation; P20393; Rev-erbα–FITC-DNA binding, fluorescence polarization, 90 min; activity, % at 10 µM; 370,000 tested, 0.79% active;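 active = activity above about 14%, limit read from the data; passing the limit was not always enough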;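 note: 0% = DMSO wells with 35 nM protein and 100% = DMSO wells with 750 nM protein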
PG9 binder = binds the HIV-1 gp120 antibody PG9. TR-FRET gp120-PG9 antibody binding. 360,000 tested, 0.43% active. inhibition, % at 6.7 µM; in the data active = inhibition above about 8.5%
NR2E3 ag-2 = agonists of human nuclear receptor NR2E3. 320,000 tested, 0.12% active. inhibition of corepressor binding, % at 4.78 µM. AID 2300. GST-NR2E3/biotin-RetCOR TR-FRET, 1536-well. Q9Y5X4;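 active = percent inhibition above the cutoff of mean plus 3 SD of all tested compounds, set per screening campaign, cut at about 20% in these data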;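 note: 0% = DMSO wells and 100% = biotin wells as full block of FRET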
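System: GST-tagged NR2E3 plus biotinylated RetCOR corepressor; Buffer or medium: pH 7.5 Tris-based buffer; Probe or stimulus: RetCOR corepressor, biotinylated, 7 nM; Doses: compound at 4.8 µM, single dose; Schedule: 5 h incubation at 4 °C; Technique: time-resolved FRET; Evaluation: percent inhibition of TR-FRET ratio; Replication: one well per compound, singlicate testing.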
NR2E3 ag conf = NR2E3 agonism confirmed in two-hybrid assay | shares compounds with NR2E3 ag-1 | CHO-S mammalian two-hybrid NR2E3-NCOR, luciferase luminescence | inhibition, % at 3.98 µM | 2,300 tested, 51% active | AID 624378;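 active = average inhibition above a cutoff equal to the mean inhibition of all tested compounds plus one SD, cut at about 70% in these data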;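 note: 0% = DMSO in NR2E3 cells and 100% = DMSO in cells lacking NR2E3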
GAL4-VP16 luc = GAL4-VP16 reporter inhibition in NR2E3 agonist counterscreen; AID 624379; CHO-S GAL4-VP16 luciferase reporter, luminescence; 2,300 tested, 29% active; shares compounds with NR2E3 ag-1; inhibition, % at 3.98 µM;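 active = mean inhibition above a cutoff equal to the average over all tested compounds plus one standard deviation, cut at about 70% in these data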;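 note: luciferase from a UAS reporter driven by GAL4-VP16 transactivation; 0% = DMSO with VP16-transfected cells and 100% = DMSO with cells lacking VP16; higher means less reporter light so more repression of VP16 activity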
PG9 binder conf = PG9 antibody binding, confirmed; inhibition, % at 6.7 µM; shares compounds with PG9 binder; TR-FRET PG9 antibody binding, biochemical; 1,500 tested, 90% active; AID 651571; in the data active = inhibition above about 9%
PGV04 Ab binding = binds control antibody PGV04 in PG9 binder counter-screen; shares compounds with PG9 binder; TR-FRET PGV04 antibody-gp120 binding, biochemical; inhibition, % at 6.7 µM; 1,500 tested, 95% active; in the data active = inhibition above about 9.5%
NR1D1 mod conf = confirmation of modulators of human Rev-erb alpha DNA binding; shares compounds with NR1D1 modulator; Rev-erb alpha FITC-DNA binding, fluorescence polarization, 90 min; activation, % at 25 µM; 3,000 tested, 61% active; AID 1259319;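 active = activation at or above a set limit, or at least 3 SD above the negative control mean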;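 note: 0% = 35 nM protein with DMSO and 100% = 750 nM protein high control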
RORg DNA counter = RORgamma DNA-binding activity, dose-response counter-screen | shares compounds with NR1D1 modulator | purified RORgamma protein-FITC-DNA binding, fluorescence polarization | IC50, µM | 910 tested, 8% active | AID 1259320;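 active = Compounds whose fitted half-maximal concentration for disrupting protein-DNA binding is below 10 micromolar; the record names Rev-erb in its text, so the target is in doubt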
The depositor's hits bear a star; x = no result shown. Most compounds without a hit are left out; they make up all but 1.6% or so of the library.

SMILES	VLA-4 inh	NR2E3 ag-1	NR1D1 modulator	PG9 binder	NR2E3 ag-2	NR2E3 ag conf	GAL4-VP16 luc	others
COC(=O)C1=C(c2cccc(OC)c2OC)C[C@@H]2CC[C@H]1N2C(=O)N1CCCC1	21	-5	2	-1	-1	x	x
CN(C)C(=S)SSC(=S)N(C)C	36	95*	-6	-2	-1	11	-3
NC(Cc1ccc(O)cc1)C(=O)NN=Cc1ccc(N(CCCl)CCCl)cc1 (stereo not given)	x	-1	-2	-3	x	x	x
CN(c1ccc(O)cc1)c1ccc([N+](=O)[O-])c2nonc12	x	-1	25*	-7	x	x	x	NR1D1 mod conf=30*;RORg DNA counter=>40
O=c1cc(C(F)(F)F)c2cc3c4c(c2o1)CCCN4CCC3	-348	-20	0	2	2	x	x
C[N+]12CCC(CC1)C(OC(=O)C(O)(c1ccccc1)c1ccccc1)C2 (stereo not given)	39	1	-7	0	2	x	x
CC1=C(O)C(=O)C=C2C1=CC=C1C2(C)CCC2(C)C3CC(C)(C(=O)O)CCC3(C)CCC12C (stereo not given)	x	99*	-10	1	x	95*	77*
Cn1nc(-c2ccc(OCC(=O)N3CCN(Cc4ccccc4)CC3)cc2)c2ccccc2c1=O	13	71*	2	-2	-5	68	59
CN1/C(=C\C=C2C(=O)NC(=S)NC2=O)C(C)(C)c2ccccc21	x	4	25*	-25	x	x	x	NR1D1 mod conf=53*;RORg DNA counter=>40
O=c1[nH]c(=S)[nH]c(O)c1N=Nc1ccc2c(c1)OCCO2	-2	-80	30*	-13	-2	x	x	NR1D1 mod conf=25*
CC(C)NC(C)C	x	x	-1	x	x	x	x
CCOc1ccc(-c2c(C)n(-c3ccc(OCC)cc3)c3[n+]2CCCCC3)cc1	-10	64	-2	-2	1	97*	60
O=c1[nH]c(=S)[nH]c(O)c1N=Nc1ccc2c(c1)OCO2	18	-12	7	-16	-8	x	x
CC1(C)OC(c2ccccc2)=C/C(=C/C=C2C(=O)NC(=S)NC2=O)O1	-85	x	5	-1	0	x	x
CCCCCn1c(=O)c(C(=O)Nc2ccccn2)c(O)c2ccccc21	0	-16	-1	1	5	x	x
O=C(Cn1cc(C(=O)c2ccccc2F)c2ccccc21)NCc1ccco1	0	-1	1	17*	8	x	x	PG9 binder conf=15*;PGV04 Ab binding=37*
CN(C)CCN=Cc1c(O)n(Cc2ccc3c(c2)OCO3)c(=S)[nH]c1=O	-91	-8	4	0	-2	x	x
CCOC(=O)[C@]12Cc3cc(Cl)ccc3[C@H]1N(C)C(=O)c1ccccc12	x	-18	-3	-1	x	x	x
COC(=O)Cn1cc(C=C2C(=O)N(C)C(=O)N(C)C2=O)c2ccccc21	3	x	-1	24*	3	x	x	PG9 binder conf=39*;PGV04 Ab binding=53*
COC1C(OC(=O)c2ccc(C)[nH]2)C(O)C(Oc2ccc3c(O)c(NC(=O)c4ccc(O)c(CC=C(C)C)c4)c(=O)oc3c2Cl)OC1(C)C (stereo not given)	5	81*	-3	-1	2	-32	31
CC(=O)OCC12CC(OC(=O)CC(C)C)C(C)=CC1OC1C(O)C(OC(C)=O)C2(C)C12CO2 (stereo not given)	x	101*	0	0	x	100*	99*
CC1CC(C)CC(C)C(O)C(C#N)=CC=CCC(C2CCCC2C(=O)O)OC(=O)CC(O)C(C)C1 (stereo not given)	x	102*	-7	1	x	101*	100*
CCOC(=O)CC(SP1(=S)OCC2(CC=CCC2)CO1)C(=O)OCC (stereo not given)	x	7	2	1	x	x	x
CCOC(=O)[C@]12Cc3cc(Cl)ccc3[C@H]1N(CC(=O)OC)C(=O)c1ccccc12	x	61	x	x	x	2	12
CCCCCn1c(=O)c(C(=O)Nc2ccccc2)c(O)c2ccccc21	6	0	21*	-3	1	x	x	NR1D1 mod conf=4
SMILES	VLA-4 inh	NR2E3 ag-1	NR1D1 modulator	PG9 binder	NR2E3 ag-2	NR2E3 ag conf	GAL4-VP16 luc	others
O=[N+]([O-])c1ccc(N2CCCCC2)c2ncccc12	-9	-44	10	-2	2	x	x
O=[N+]([O-])c1ccc(N2CCOCC2)c2c1no[n+]2[O-]	x	58	15	-4	x	59	56
O=[N+]([O-])C(Br)(CO)CO	x	x	0	x	x	x	x
O=[N+]([O-])c1ccc(NCc2ccccc2)c2nonc12	-159	x	38*	-3	3	x	x	NR1D1 mod conf=52*;RORg DNA counter=4.1*
O=c1[nH]c(O)c(N=Nc2ccc3c(c2)OCCO3)c(=O)[nH]1	-1	69	22	-8	-2	42	37
COc1ccc(-n2c(=S)[nH]c3ccc(C)cc3c2=O)cc1	x	-11	52*	41*	x	x	x	PG9 binder conf=35*;PGV04 Ab binding=39*;NR1D1 mod conf=19*
COC(=O)C1=C(c2ccccc2)C[C@@H]2CC[C@H]1N2C(=O)NCC1CC1	1	10	-5	0	-1	x	x
CCOC(=O)[C@]12Cc3cc(Cl)ccc3[C@H]1N(C1CCCCC1)C(=O)c1ccccc12	x	65	x	x	x	96*	59
Nc1ccc2ccc3cccc[n+]3c2c1	-152	-54	127*	2	7	x	x	NR1D1 mod conf=105*;RORg DNA counter=>40
C#C[C@]1(O)CCC2C3C(=O)C=C4C(Cl)=CCC[C@]4(C)C3CC[C@@]21C (stereo not given in full)	x	16	-1	-1	x	x	x
COC(=O)C(c1ccccc1)C1CCCCN1 (stereo not given)	x	x	-6	x	x	x	x
CC(C)(C)C(=O)c1cn(CC(=O)NCc2ccco2)c2ccccc12	3	-96	4	-1	9	x	x
CCCC(C)C1(CC)C(=O)NC(=O)NC1=O (stereo not given)	x	x	-8	x	x	x	x
CC[C@@H]1C[C@H]2CC[C@H](O2)[C@H](C)C(=O)O[C@@H](C)C[C@@H]2CC[C@@H](O2)[C@@H](C)C(=O)O[C@H](C)C[C@H]2CC[C@H](O2)[C@H](C)C(=O)O[C@@H](C)C[C@@H]2CC[C@@H](O2)[C@@H](C)C(=O)O1	x	x	-4	1	x	x	x
O=C(NC(=O)c1c(F)cccc1F)Nc1cc(Cl)c(OC(F)(F)C(F)C(F)(F)F)cc1Cl (stereo not given)	x	x	3	x	x	x	x

Screening data (PubChem BioAssay)
